# Results from ChEMBL document CHEMBL1134055, “The synthesis of amino-acid functionalized beta-carbolines as topoisomerase II inhibitors” (2001).
# Test system: PC-3
# Test: In vitro cell growth inhibition of PC3 cell line determined using non-radioactive cell proliferation assay at a dose of 10 uM
# Type: functional, Homo sapiens
# In short: (§1)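 Tetrazolium-type colorimetric proliferation assay (CellTiter 96 AQueous, non-radioactive); cells treated at 10, 50 and 100 µM; read as percent cell survival. All points in quadruplicate. Vehicle control DMSO (0.20%); m-AMSA (20, 40 µM) as reference control.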
row,SMILES,Cell survival [%]
1,COC(=O)[C@H](C)NC(=O)[C@@H]1Cc2c([nH]c3ccccc23)[C@@H](c2cc(OC)c(O)c(OC)c2)N1,>100
2,COC(=O)[C@H](NC(=O)[C@@H]1Cc2c([nH]c3ccccc23)[C@@H](c2cc(OC)c(O)c(OC)c2)N1)C(C)C,>100
3,COC(=O)[C@@H](NC(=O)[C@@H]1Cc2c([nH]c3ccccc23)[C@@H](c2cc(OC)c(O)c(OC)c2)N1)c1ccccc1,88.5
4,COC(=O)[C@H](CCCCN)NC(=O)[C@@H]1Cc2c([nH]c3ccccc23)[C@@H](c2cc(OC)c(O)c(OC)c2)N1,95.2
5,COc1cc([C@@H]2c3[nH]c4ccccc4c3C[C@H]3C(=O)N4CCC[C@H]4C(=O)N23)cc(OC)c1O,>100
6,COC(=O)[C@@H](Cc1c[nH]c2ccccc12)NC(=O)[C@@H]1Cc2c([nH]c3ccccc23)[C@@H](c2cc(OC)c(O)c(OC)c2)N1,>100

# Test system: NCI-H520
# Test: In vitro cell growth inhibition of H520 cell line determined using Non-Radioactive Cell Proliferation Assay at a dose of 100 uM
# Type: functional, Homo sapiens
# In short: as §1
row,SMILES,Cell survival [%]
1,COC(=O)[C@H](C)NC(=O)[C@@H]1Cc2c([nH]c3ccccc23)[C@@H](c2cc(OC)c(O)c(OC)c2)N1,>100
2,COC(=O)[C@H](NC(=O)[C@@H]1Cc2c([nH]c3ccccc23)[C@@H](c2cc(OC)c(O)c(OC)c2)N1)C(C)C,98.3
3,COC(=O)[C@@H](NC(=O)[C@@H]1Cc2c([nH]c3ccccc23)[C@@H](c2cc(OC)c(O)c(OC)c2)N1)c1ccccc1,86.8
4,COC(=O)[C@H](CCCCN)NC(=O)[C@@H]1Cc2c([nH]c3ccccc23)[C@@H](c2cc(OC)c(O)c(OC)c2)N1,>100
5,COC(=O)[C@@H](Cc1c[nH]c2ccccc12)NC(=O)[C@@H]1Cc2c([nH]c3ccccc23)[C@@H](c2cc(OC)c(O)c(OC)c2)N1,7.2

# Test system: PC-3
# Test: In vitro cell growth inhibition of PC3 cell line determined using non-radioactive cell proliferation assay at a dose of 100 uM
# Type: functional, Homo sapiens
# In short: as §1
row,SMILES,Cell survival [%]
1,COC(=O)[C@H](C)NC(=O)[C@@H]1Cc2c([nH]c3ccccc23)[C@@H](c2cc(OC)c(O)c(OC)c2)N1,95.8
2,COC(=O)[C@H](NC(=O)[C@@H]1Cc2c([nH]c3ccccc23)[C@@H](c2cc(OC)c(O)c(OC)c2)N1)C(C)C,>100
3,COC(=O)[C@@H](NC(=O)[C@@H]1Cc2c([nH]c3ccccc23)[C@@H](c2cc(OC)c(O)c(OC)c2)N1)c1ccccc1,64.5
4,COC(=O)[C@H](CCCCN)NC(=O)[C@@H]1Cc2c([nH]c3ccccc23)[C@@H](c2cc(OC)c(O)c(OC)c2)N1,90.6
5,COc1cc([C@@H]2c3[nH]c4ccccc4c3C[C@H]3C(=O)N4CCC[C@H]4C(=O)N23)cc(OC)c1O,>100
6,COC(=O)[C@@H](Cc1c[nH]c2ccccc12)NC(=O)[C@@H]1Cc2c([nH]c3ccccc23)[C@@H](c2cc(OC)c(O)c(OC)c2)N1,62.4

# Test system: PC-3
# Test: In vitro cell growth inhibition of PC3 cell line determined using Non-Radioactive Cell Proliferation Assay at a dose of 50 uM
# Type: functional, Homo sapiens
# In short: as §1
row,SMILES,Cell survival [%]
1,COC(=O)[C@H](C)NC(=O)[C@@H]1Cc2c([nH]c3ccccc23)[C@@H](c2cc(OC)c(O)c(OC)c2)N1,96.6
2,COC(=O)[C@H](NC(=O)[C@@H]1Cc2c([nH]c3ccccc23)[C@@H](c2cc(OC)c(O)c(OC)c2)N1)C(C)C,>100
3,COC(=O)[C@@H](NC(=O)[C@@H]1Cc2c([nH]c3ccccc23)[C@@H](c2cc(OC)c(O)c(OC)c2)N1)c1ccccc1,>100
4,COC(=O)[C@H](CCCCN)NC(=O)[C@@H]1Cc2c([nH]c3ccccc23)[C@@H](c2cc(OC)c(O)c(OC)c2)N1,91.2
5,COc1cc([C@@H]2c3[nH]c4ccccc4c3C[C@H]3C(=O)N4CCC[C@H]4C(=O)N23)cc(OC)c1O,>100
6,COC(=O)[C@@H](Cc1c[nH]c2ccccc12)NC(=O)[C@@H]1Cc2c([nH]c3ccccc23)[C@@H](c2cc(OC)c(O)c(OC)c2)N1,84.9

# Test system: NCI-H520
# Test: In vitro cell growth inhibition of H520 cell line determined using non-radioactive cell proliferation assay at a dose of 10 uM
# Type: functional, Homo sapiens
# In short: as §1
row,SMILES,Cell survival [%]
1,COC(=O)[C@H](C)NC(=O)[C@@H]1Cc2c([nH]c3ccccc23)[C@@H](c2cc(OC)c(O)c(OC)c2)N1,>100
2,COC(=O)[C@H](NC(=O)[C@@H]1Cc2c([nH]c3ccccc23)[C@@H](c2cc(OC)c(O)c(OC)c2)N1)C(C)C,90
3,COC(=O)[C@@H](NC(=O)[C@@H]1Cc2c([nH]c3ccccc23)[C@@H](c2cc(OC)c(O)c(OC)c2)N1)c1ccccc1,82.7
4,COC(=O)[C@H](CCCCN)NC(=O)[C@@H]1Cc2c([nH]c3ccccc23)[C@@H](c2cc(OC)c(O)c(OC)c2)N1,99.3
5,COc1cc([C@@H]2c3[nH]c4ccccc4c3C[C@H]3C(=O)N4CCC[C@H]4C(=O)N23)cc(OC)c1O,>100
6,COC(=O)[C@@H](Cc1c[nH]c2ccccc12)NC(=O)[C@@H]1Cc2c([nH]c3ccccc23)[C@@H](c2cc(OC)c(O)c(OC)c2)N1,>100

# Test system: not listed separately
# Test: Inhibition of topo II-mediated DNA relaxation measured by topo II-mediated DNA relaxation assay; ++++ indicates drug interaction with topo II
# Type: functional
# In short: (§2)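 Relaxation of supercoiled plasmid pUC18 DNA (E. coli) by topo II (2.0 units per reaction) in Tris-Cl pH 8.0 buffer with KCl, MgCl2, ATP, DTT and BSA; 1 µL of 1 mM drug in 10% DMSO per 10 µL reaction, enzyme added last; 37 °C for 30-45 min. Stopped with sarkosyl buffer, chloroform/isoamyl alcohol extraction, 1% agarose gel, ethidium stain. Densitometric qualitative scoring; gels in triplicate.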
row,SMILES,DNA relaxation
1,COC(=O)[C@@H](NC(=O)[C@@H]1Cc2c([nH]c3ccccc23)[C@@H](c2cc(OC)c(O)c(OC)c2)N1)c1ccccc1,drug interaction with topo II

# Test system: not listed separately
# Test: Inhibition of topo II-mediated DNA relaxation measured by topo II-mediated DNA relaxation assay; +++ indicates drug interaction with topo II
# Type: functional
# In short: as §2
row,SMILES,DNA relaxation
1,COC(=O)[C@@H](Cc1c[nH]c2ccccc12)NC(=O)[C@@H]1Cc2c([nH]c3ccccc23)[C@@H](c2cc(OC)c(O)c(OC)c2)N1,drug interaction with topo II

# Test system: NCI-H520
# Test: In vitro cell growth inhibition of H520 cell line determined using non-radioactive cell proliferation assay at a dose of 50 uM
# Type: functional, Homo sapiens
# In short: as §1
row,SMILES,Cell survival [%]
1,COC(=O)[C@H](C)NC(=O)[C@@H]1Cc2c([nH]c3ccccc23)[C@@H](c2cc(OC)c(O)c(OC)c2)N1,>100
2,COC(=O)[C@H](NC(=O)[C@@H]1Cc2c([nH]c3ccccc23)[C@@H](c2cc(OC)c(O)c(OC)c2)N1)C(C)C,>100
3,COC(=O)[C@@H](NC(=O)[C@@H]1Cc2c([nH]c3ccccc23)[C@@H](c2cc(OC)c(O)c(OC)c2)N1)c1ccccc1,89.9
4,COC(=O)[C@H](CCCCN)NC(=O)[C@@H]1Cc2c([nH]c3ccccc23)[C@@H](c2cc(OC)c(O)c(OC)c2)N1,>100
5,COc1cc([C@@H]2c3[nH]c4ccccc4c3C[C@H]3C(=O)N4CCC[C@H]4C(=O)N23)cc(OC)c1O,>100
6,COC(=O)[C@@H](Cc1c[nH]c2ccccc12)NC(=O)[C@@H]1Cc2c([nH]c3ccccc23)[C@@H](c2cc(OC)c(O)c(OC)c2)N1,35.2

# Test system: NCI-H520
# Test: In vitro cell growth inhibition of H520 cell line determined using non-radioactive cell proliferation assay at a dose of 100 uM
# Type: functional, Homo sapiens
# In short: as §1
row,SMILES,Cell survival [%]
1,COc1cc([C@@H]2c3[nH]c4ccccc4c3C[C@H]3C(=O)N4CCC[C@H]4C(=O)N23)cc(OC)c1O,>100
